From the EternaBench riboswitch data come the findings set out here.

The series has as its system MS2 coat protein. Put plainly: apparent Kd, MS2 coat protein; higher = weaker binding; RNA-MaP array; FMN 200 µM where present. In a few lines: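 Two titrations, one without ligand and one with constant ligand, were run with SNAP-549-labelled MS2 coat protein from 0.7 or 1.5 nM, doubling to 3 µM. The targets were designs transcribed by stalled E. coli RNA polymerase on Illumina sequencing-chip clusters, in 100 mM Tris-HCl pH 7.5, 80 mM KCl, 4 mM MgCl2, BSA, DTT, yeast tRNA and Tween-20. The apparent Kd is the median of filtered per-cluster binding-curve fits, with green signal normalised to red-channel RNA signal and control-cluster median Fmax.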

Where [1] appears, read: designed as: OFF switch for flavin mononucleotide, no ligand.
[2] abbreviates: ligand present: flavin mononucleotide, designed as: OFF switch for flavin mononucleotide.
[3] abbreviates: ligand present: flavin mononucleotide, designed as: ON switch for flavin mononucleotide.
Setting [4] is: designed as: ON switch for flavin mononucleotide, no ligand.

As usually defined, the apparent Kd is the concentration giving half-maximal binding under the conditions of the assay. On to “AUCAGCUCGUCAGGAUAUACGUCACUGCGUCAGCAGUGUGGUAAGAUCACAUGAGGAUCACCCAUGUAGAAGGGACCAGCUGAU”, for which the “apparent Kd” value under setting [1] came to 0.0134 µM and the “apparent Kd” value under setting [2] was determined as 0.229 µM. For “UUUUUUUUGUGAGGAUAUACAACAUGAGGAUCACCCAUGUCAUGUUCAACAUGAGGAUCACCCAUGUAGAAGGCGCUUUUUUUU”, in that order: 0.281 µM and 0.247 µM.

Turning to “AGUGCGUAUGUGAGGAUAUGCUGGUCCUUGGAUCAGCAGAAGGCACAUGAGGAUCACCCAUGUGGUGUCGUACU”, the “apparent Kd” value is, setting by setting: under setting [1], 0.253 µM; under setting [2], 0.0272 µM. Turning to “UUGGACGUCGUAGGAUAUGUAGGAUAUUCCUACAUGAGGAUCACCCAUGUUGACAUGGAAGAAGGACAGAAGUACGAUGUCCAU”, under setting [3], the “apparent Kd” value was 0.0056 µM. Consider “UGUUGUAUUACAGGAUAUCUAUGAUUUUUGUUUAGAGAAGGGUAUUCACAUGAGGAUCACCCAUGUAUAUACGAGGAAGUUGUG”, for which the “apparent Kd” value was 0.0603 µM under setting [4] and 0.0747 µM under setting [3]. For “UUGGACGUCGUAGGAUAUGUAGGAUAUUCCUACAUGAGGAUCACCCAUGUUGACAUGGAAGAAGGACAGAAGGAGGAUGUCCAU”, in that order: 0.303 µM and 0.00718 µM. For “GGAUCGAGUGUGAGGAUAUGCUGGUCCUUGGAUCAGCAGAAGGCACAUGAGGAUCACCCAUGUCCAAACGGUCC”, the “apparent Kd” value reads like this: under setting [1], 0.266 µM; under setting [2], 0.388 µM. Take “GCAUAUCAGGGAGGAUAUGACAUGAGGAUCACCCAUGUAAUUAUGGCUCUGUCAGAAGGCCCAUCAUCACUAUAGUGACGAGAA”: the “apparent Kd” value by setting is: under setting [1], 0.479 µM; under setting [2], 0.0632 µM.

“AUAAAGCGAGGAUAUCGCGCGGAGUACAUGAGGAUCACCCAUGUGGUCCGCAGUCCUGCGCGAGAAGGCGCAUUCC”: the “apparent Kd” value runs as follows: under setting [1], 0.138 µM; under setting [2], 0.0542 µM.

Turning to “AUACAUGAGGAUCACCCAUGUAAUUAAUUAACUUGUAAGAUCAAGGAUAUCAGCUCGAAUAGAGCUGAGAAGGUGAUCACAUGU”, the “apparent Kd” value by setting is: under setting [4], 0.179 µM; under setting [3], 0.22 µM. Consider “AUUUAACAUGAGGAUCACCCAUGUGAGGAUAUGUCCAUUUUAAACAAAUAGGAUAUGGACAGAAGGCACACCGG”, for which the “apparent Kd” value under setting [1] is 0.162 µM and the “apparent Kd” value under setting [2] came out at 0.366 µM. For “CGAUAGGACAGAGGAUAUACACAUGAGGAUCACCCAUGUGAUUACAACGCUUAAGCUCCAAACAUGUAGAAGGCUGUCCUAUCG”, the “apparent Kd” value reads like this: under setting [1], 0.0217 µM; under setting [2], 0.0279 µM. For the sequence “UCUGCUCGAGGAUAUACAUGAGGAUCACCCAUGUAUCCCUGUAGCAUGGCCUCAGGAUGUAGAAGGCGACGCUA”, the “apparent Kd” value under setting [1] amounted to 0.0149 µM and the “apparent Kd” value under setting [2] amounted to 0.0168 µM. In the case of “UGUCCAUAGCAGAAGGACAUGAGGAUCACCCAUGUAAUCAUACAACCAAAUGUAGGAUAUGCUAUGGACUAAGAGCGAAAGCUC”, the “apparent Kd” value under setting [1] stood at 0.0075 µM and the “apparent Kd” value under setting [2] stood at 0.0344 µM. On the same counts, the results for “AGAAAGUCAGGAUAUCGAAGGUAGUGGAGAGGAGUGUGGUACGAGAAGGGACAUGAGGAUCACCCAUGUAGGAG” are 0.0341 µM and 0.0314 µM.

Regarding “CCACGUCAGAUUAACAUGAGGAUCACCCAUGUCUUUUGACAUGAGGAUAUGGAUCCUAAUUGGAUCCAGAAGGCAUGGACGUGG”, the “apparent Kd” value runs as follows: under setting [4], 0.963 µM; under setting [3], 0.0969 µM. On to “GCAGGGUAUGAGAAGGCAUAAUUUAUCUUACCACAUGUUUACAUGAGGAUCACCCAUGUUUCCUAUGAGGAUAUCAUACCGUGC”, for which the “apparent Kd” value is, setting by setting: under setting [1], 0.0124 µM; under setting [2], 0.00998 µM.

Turning to “AGGUGGUGUGGAAAGGAUAUACGGUUGAGGACAUGAGGAUCACCCAUGUGGUAGAGGACGUGAGUGUAGAAGGUUCGGGAUUGGU”, the “apparent Kd” value is 0.0749 µM under setting [4] and 0.0521 µM under setting [3]. Turning to “AAAGUUGGUAGGCCCUUGGAACAUGAGGAUCACCCAUGUAAGGAGGAUAUGCCCGGUACCCGCUGGCAGAAGGCCUUAUAAGAA”, the “apparent Kd” value runs as follows: under setting [1], 0.0205 µM; under setting [2], 0.143 µM.

Regarding “AGGUAGUCAGGAUAUUAUUUUUAGCGGGAUAACGCUGAGGGUGAGAAGGGACAUGAGGAUCACCCAUGUUUUGA”, the “apparent Kd” value under setting [1] came out at 0.258 µM and the “apparent Kd” value under setting [2] turned out to be 0.191 µM.

As to “GUCGUGUGAGGAUAUGAUUAUUAGGCGGGAUUGCGACUGCUUCAGAAGGCACAUGAGGAUCACCCAUGUAUGAA”, the “apparent Kd” value stood at 0.0114 µM under setting [1] and 0.039 µM under setting [2]. On the same counts, the results for “AUCAGCUCAUCAGGAUAUACGUCACUGCGUCAGCAGUGUGGUAAGAUCACAUGAGGAUCACCCAUGUAGAAGGGACGAGCUGAU” are 0.0137 µM and 0.243 µM. For “UUUUAACAUGAGGAUCACCCAUGUGAGGAUAUCGAAAUUUAUAUUAAUAUUUUUAAAACGAGAAGGCACAUUUU”, the “apparent Kd” value by setting is: under setting [1], 0.0613 µM; under setting [2], 0.0848 µM.

On to “AAAAAGGCAGGAUAUACAUGAGGAUCACCCAUGUAAAGAAAAGAAAGAUCCAAAGAAAGUAGAAGGGCCAAAAA”, for which the “apparent Kd” value under setting [1] worked out at 0.0748 µM and the “apparent Kd” value under setting [2] was found to be 0.286 µM.

For the sequence “UUUAUUAAACAAGGAUAUCAUUUGUGUACAAGUUUUACAUGAGGAUCACCCAUGUUAAAUGGUUUUGAGAAGGUGUUUAGAAUU”, the “apparent Kd” value under setting [4] was determined as 0.0342 µM and the “apparent Kd” value under setting [3] was 0.0252 µM. Turning to “UGUGAGUUGAUGUUAGAUAGGAGUACAUGAGGAUCACCCAUGUAGGAUAUUCAAAGACGCAGAUAGAAGAAGGACAUAGGUUUC”, the “apparent Kd” value under setting [1] was 0.0161 µM and the “apparent Kd” value under setting [2] was determined as 0.0148 µM.

For “CCUGAGUCAGGAUAUUGUACCGGCCUGAAGCCAGGCCGGCCCAAGAAGGGACAUGAGGAUCACCCAUGUGAAAA”, the “apparent Kd” value under setting [1] was determined as 0.0359 µM and the “apparent Kd” value under setting [2] stood at 0.0739 µM.

In the case of “GUGGUCAGACAUGAGGAUCACCCAUGUGGAAUAAAUAACACACAGGAUAUCUAAUAUAAAAUAUAAGAGAAGGGUGGAUUGGUG”, the “apparent Kd” value under setting [4] turned out to be 0.273 µM and the “apparent Kd” value under setting [3] was 0.182 µM. On to “CAAGUGCCGGAAGGAUAUCAGCGAUGUCACGCUUGAGAAGGUCUGUGCACAUGAGGAUCACCCAUGUCCGCCAGACUCCUUAAC”, for which the “apparent Kd” value worked out at 0.00998 µM under setting [1] and 0.00849 µM under setting [2].

For the sequence “CACGGGUUAGGAUAUGCAUGGUGAAAAGACGCGAUCCUUAGACAUGAGGAUCACCCAUGUAGAAGGAACGCAAU”, the “apparent Kd” value under setting [1] is 0.0186 µM and the “apparent Kd” value under setting [2] stood at 0.0159 µM. Consider “GCCUCAGAAUUAAUUGUGAGAAGCAGAAGGCUAUAUCUUAUGUUAGACAUGAGGAUCACCCAUGUAGAGGAUAUGCUGUUACAG”, for which the “apparent Kd” value was 0.00784 µM under setting [1] and 0.012 µM under setting [2]. In the case of “AGAAGGCUACAGAAGGGACACACACGGUGGGAGUCAGGAUAUGUAGUGAAAACGUUACAUGAGGAUCACCCAUGUAGACCUUCC”, the “apparent Kd” value runs as follows: under setting [4], 0.141 µM; under setting [3], 0.0184 µM. Turning to “GAAAAACAUGAGGAUCACCCAUGUAGAAAUAUGGGAGGAUAUACAAAGUCGAAAGACAAAGUAGAAGGCCUAAAAG”, the “apparent Kd” value is 0.146 µM under setting [4] and 0.0269 µM under setting [3]. As for “AAUAACAGAGGAUAUACUAUUUUAUGUGUUUGUUAUUUUGAACAUGAGGAUCACCCAUGUAGAAGGCUGAAUAA”, the “apparent Kd” value by setting is: under setting [1], 0.025 µM; under setting [2], 0.0272 µM. As for “AUCAUUCGUGUAGGAUAUGCGUGACGAAGUCAUGCAGAAGGACAUGAGGAUCACCCAUGUCUUUCUCGAGCUGUAGCUCGAGGA”, the “apparent Kd” value runs as follows: under setting [1], 0.0239 µM; under setting [2], 0.156 µM. On to “ACUGGUCGAGGAUAUACAAUCGUGCUUCGGCACGUAAGAUCACAUGAGGAUCACCCAUGUAGAAGGCGACCAGU”, for which the “apparent Kd” value came to 0.0603 µM under setting [1] and 0.743 µM under setting [2]. In the case of “CUUUUGGCAGGAUAUGCUUUUUUUGACAUGAGGAUCACCCAUGUGAUGCAUUUUGGGUUUGCAGAAGGGCCUGAGU”, the “apparent Kd” value worked out at 0.0635 µM under setting [1] and 0.0875 µM under setting [2]. With “ACCUCGUACACAGGAUAUGAUUACUUGCAGCCUGCGUUGACAUGAGGAUCACCCAUGUGGACUGAUCAGAAGGGUGAACGGAAG”, under setting [3], the “apparent Kd” value worked out at 0.112 µM. In the case of “GCGAUAACAUGAGGAUCACCCAUGUAUGUGGCGGGCCCUACGAGAAGGCCAUGUAACAAAUACAUGGAGGAUAUCGGAUGAGUU”, the “apparent Kd” value reads like this: under setting [4], 0.153 µM; under setting [3], 0.0266 µM. As to “AACAGUACAGGAUAUACAUGAGGAUCACCCAUGUGAAGAAUAAGUGGAGUACCACAAAGUAGAAGGGUACUGGA”, the “apparent Kd” value under setting [1] was found to be 0.0267 µM and the “apparent Kd” value under setting [2] turned out to be 0.132 µM. On the same counts, the results for “UAUUGAGCAGGAUAUUAACGGGUUUACAUGAGGAUCACCCAUGUGGUCCCGUGUUAGCUAUAAGAAGGGCUGAUGA” are 0.0355 µM and 0.12 µM. As for “GGUACCUUCACAGGAUAUGCUAUGCUUUGCGUAGCAGAAGGGUGAUACAUGAGGAUCACCCAUGUGGUGCCAGGGCGUGAGCCC”, the “apparent Kd” value was 0.283 µM under setting [4] and 0.278 µM under setting [3].

Regarding “AUUUUCCUGGCAGGAUAUCUUACACAUGAGGAUCACCCAUGUACAAAAGUGGGAGAAGGGUCGUGGAGGUGUAUAGUCGAAUAG”, the “apparent Kd” value worked out at 0.0792 µM under setting [4] and 0.0361 µM under setting [3]. “UGUCCAUAGCAGAAGGACAUGAAUAAACAUGAAAACAUGAGGAUCACCCAUGUAGGAUAUGCUAUGGACUAAGAGCGAAAGCUC”: the “apparent Kd” value was determined as 0.00706 µM under setting [1] and 0.0481 µM under setting [2]. For “CAUGUCUGAGGAUAUCGUUAUUUGUACAUGAGGAUCACCCAUGUCCUAUUUAUUAUAUUUCGAGAAGGCAGUGUAU”, in that order: 0.0169 µM and 0.0182 µM. On the same counts, the results for “ACAUGAGGAUCACCCAUGUGACCACAAUGGCUGAUGUAACAACAGGAUAUUCGUGAAUAUCUAACGAAGAAGGGUUAUGACUGG” are 0.0714 µM and 0.0652 µM. Consider “GGAAAACAUGAGGAUCACCCAUGUGAGGAUAUCGAUGUCCAGAGGGAGGUGCGGGACUCGAGAAGGCACUUGGA”, for which the “apparent Kd” value is, setting by setting: under setting [1], 0.0342 µM; under setting [2], 0.0828 µM.

For “ACAGCGUGAGGAUAUACAUGAGGAUCACCCAUGUGUGGCAGGUUAUCCUGUCAUAAGUGUAGAAGGCACGCUGU”, the “apparent Kd” value was found to be 0.0444 µM under setting [1] and 0.0939 µM under setting [2].
